Reference: article PMC8290212 (Bioorganic & medicinal chemistry letters, 2019)
“Also recorded” adds a separate entry of the source. Like-named read-outs stand apart in the source and are kept apart here. Marks after values point to notes of the source that are not given here.

Experiments:
[1] = test system: Influenza A virus H1N1, Influenza A/California/7/2009; type: cell-based
[2] = test system: Influenza A virus H5N1, Influenza A/Vietnam/1203/2004 × A/PR/8/34 (recombinant H5N1); assay: microbe, parasite or virus in culture; type: cell-based; details: H5N1|PR/8, MDCK
[3] = test system: A/PR/8/34 strain of influenza A virus (H1N1); type: cell-based
NS1-pYES yeast strain = assay: Yeast-based NS1 assay: reversal of NS1-induced slow-growth phenotype; type: cell-based; details: for restoration of yeast growth (reversal of slow growth phenotype): NS1-pYES strain, 50 μM, 22, 42 and 60 h
IFN-β mRNA = assay: RT-PCR analysis of IFN-β mRNA in MDCK cells; type: cell-based; details: MDCK infected with A/PR/8/34, MOI 2, 20 μM, 6 h
Procedure, shortened: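 MDCK cells infected with influenza A/PR/8/34 (MOI 2) and incubated with test compound (20 μM) for 6 h, then harvested. IFN-β mRNA detected by RT-PCR, with β-actin mRNA as reference. Poly(I:C)-induced cells were the positive control for IFN-β induction and RT-PCR. Uninfected cells received the same drug treatment and RT-PCR in parallel.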

[4] = microsomes; for Mouse Liver Microsomal Stability (% remaining) 0 min: 0 h; for Mouse Liver Microsomal Stability (% remaining) 15 min: 0.25 h; for Mouse Liver Microsomal Stability (% remaining) 30 min: 0.5 h
in vitro [5] = details: dog
in vitro [6] = details: human, Caco-2, Efflux Ratio
Caco-2 monolayer = details: human, Caco-2, 2 h
[7] = Mouse liver microsomal stability

CCOc1cc(-c2c(C#N)c(O)nc3c2c(C)nn3-c2ccc(F)cc2)ccc1O [Compound 1]
EC50 [1]: single digit micromolar
EC50 [2]: 28.5 µM
Cytotoxicity towards host MDCK cells (MDCK cells): without toxicity

Cc1ccc(-n2nc(C)c3c(-c4ccc(O)c(O)c4)c(C#N)c(N)nc32)cc1C [Compound 4]
dose response in the TCID50 assay [3]: successfully decreased viral titer with increasing concentration
EC50 [1]: single digit micromolar
restoration of yeast growth (reversal of slow growth phenotype) (NS1-pYES yeast strain): show the same behavior
restoration of IFN-β mRNA levels in infected cells (IFN-β mRNA): significantly restored IFN-β mRNA levels
Mouse Liver Microsomal Stability (% remaining) 0 min [4]: 100 % remaining
Mouse Liver Microsomal Stability (% remaining) 15 min [4]: 78 % remaining
Mouse Liver Microsomal Stability (% remaining) 30 min [4]: 64 % remaining
CC50 (in vitro [5]): 24.5 µM

Cc1nn(-c2ccc(Cl)cc2)c2nc(N)c(C#N)c(-c3ccc(O)c(O)c3)c12 [Compound 6]
dose response in the TCID50 assay [3]: successfully decreased viral titer with increasing concentration
restoration of yeast growth (reversal of slow growth phenotype) (NS1-pYES yeast strain): show the same behavior
restoration of IFN-β mRNA levels in infected cells (IFN-β mRNA): significantly restored IFN-β mRNA levels
Mouse Liver Microsomal Stability (% remaining) 0 min [4]: 100 % remaining
Mouse Liver Microsomal Stability (% remaining) 15 min [4]: 93 % remaining
Mouse Liver Microsomal Stability (% remaining) 30 min [4]: 90 % remaining
CC50 (in vitro [5]): 24.5 µM
efflux ratio at 2 h (in vitro [6]): 7.78

COc1cc(-c2c(C#N)c(N)nc3c2c(C)nn3-c2ccc(F)cc2)ccc1O [Compound 10]
dose response in the TCID50 assay [3]: successfully decreased viral titer with increasing concentration
EC50 [1]: single digit micromolar
EC50 [2]: 3.6 µM
restoration of yeast growth (reversal of slow growth phenotype) (NS1-pYES yeast strain): show the same behavior
restoration of IFN-β mRNA levels in infected cells (IFN-β mRNA): significantly restored IFN-β mRNA levels
Mouse Liver Microsomal Stability (% remaining) 0 min [4]: 100 % remaining
Mouse Liver Microsomal Stability (% remaining) 15 min [4]: 74 % remaining
Mouse Liver Microsomal Stability (% remaining) 30 min [4]: 60 % remaining
CC50 (in vitro [5]): 24.7 µM

COc1cc(-c2ccnc3c2c(C)nn3-c2ccc(C(F)(F)F)cc2)ccc1O [Compound 32]
dose response in the TCID50 assay [3]: successfully decreased viral titer with increasing concentration
selectivity index (SI) [3]: greater than 100 fold
viral suppression (TCID50) [3]: 3 log units
EC50 [1]: sub-micromolar
acute toxicity in yeast assay (NS1-pYES yeast strain; 50 μM): does not display acute toxicity
restoration of yeast growth (reversal of slow growth phenotype) (NS1-pYES yeast strain): reversal of the slow growth phenotype; also recorded: reversed
restoration of IFN-β mRNA levels in infected cells (IFN-β mRNA): significantly restored IFN-β mRNA levels
restoration of IFN-β mRNA levels in infected cells (IFN-β mRNA; listed as C00006): Restores IFN-β mRNA levels
Cytotoxicity towards host MDCK cells (MDCK cells; dog): did not affect cell viability at 5, 10, 50 and 100 μM
Mouse Liver Microsomal Stability (% remaining) 0 min [4]: 100 % remaining
Mouse Liver Microsomal Stability (% remaining) 15 min [4]: 66 % remaining
Mouse Liver Microsomal Stability (% remaining) 30 min [4]: 45 % remaining
Efflux Ratio (Caco-2 monolayer): 1.20^b
CC50 (in vitro [5]): 19.8 µM
efflux ratio at 2 h (in vitro [6]): 2.29

COc1cc(-c2ccnc3c2c(C)nn3-c2cccc(C(F)(F)F)c2)ccc1O [Compound 33]
restoration of yeast growth (reversal of slow growth phenotype) (NS1-pYES yeast strain): show the same behavior
CC50 (in vitro [5]): 24.5 µM
Mouse Liver Microsomal Stability (% remaining) 0 min ([7]; 0 min): 100 % remaining
Mouse Liver Microsomal Stability (% remaining) 15 min ([7]; 15 min): 25 % remaining
Mouse Liver Microsomal Stability (% remaining) 30 min ([7]; 30 min): 16 % remaining

COc1cccc(-c2ccnc3c2c(C)nn3-c2ccc(F)cc2)c1 [Compound 37]
Cytotoxicity towards host MDCK cells (MDCK cells): exhibited cytotoxicity

NC(=O)c1ncn([C@@H]2O[C@H](CO)[C@@H](O)[C@H]2O)n1 [Ribavirin, reference compound]
EC50 [2]: 32.2 µM
